From PubChem
Rows were chosen to be rich in hits. Some 4.1% of all compounds tested hit in one or more screens of this group.
CHOP UPR activ: activators of apoptotic arm of unfolded protein response (CHOP); CHO-CHOP luciferase reporter, UPR activation, luminescence; percent of tunicamycin response over DMSO baseline; activation, % at 10 µM; actives 0.34% (n = 330,000);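 active = at 10 µM dose, activation of 40% or more, normalized to positive control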
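Test system: CHO-CHOP cells, stable luciferase reporter of PERK-eIF2a-CHOP signalling | Quantity: 500 CHO-CHOP cells per well | Buffer or medium: F12 plus 10% serum | Compound dosing: 10 µM single point, 0.5% DMSO | Schedule: 6 h compound treatment, 37 °C | Signal: Luciferase luminescence | Control set: Tunicamycin high control, DMSO low control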
UBC13 polyUb: inhibitors of human UBC13 polyubiquitin chain formation. P61088. inhibition, % at 20 µM. actives 0.47% (n = 330,000). TR-FRET; in the data active = inhibition above about 45%, passing the limit was not always enough
Apaf1 inhib: human Apaf-1 inhibition. AID 489030. inhibition, % at 20 µM. actives 0.71% (n = 330,000). O14727. reconstituted apoptosome caspase-3 activity, DEVD-Rh110 fluorescence; active = inhibition of at least 40% at 20 µM
Target sequence (O14727 whole entry, looked up): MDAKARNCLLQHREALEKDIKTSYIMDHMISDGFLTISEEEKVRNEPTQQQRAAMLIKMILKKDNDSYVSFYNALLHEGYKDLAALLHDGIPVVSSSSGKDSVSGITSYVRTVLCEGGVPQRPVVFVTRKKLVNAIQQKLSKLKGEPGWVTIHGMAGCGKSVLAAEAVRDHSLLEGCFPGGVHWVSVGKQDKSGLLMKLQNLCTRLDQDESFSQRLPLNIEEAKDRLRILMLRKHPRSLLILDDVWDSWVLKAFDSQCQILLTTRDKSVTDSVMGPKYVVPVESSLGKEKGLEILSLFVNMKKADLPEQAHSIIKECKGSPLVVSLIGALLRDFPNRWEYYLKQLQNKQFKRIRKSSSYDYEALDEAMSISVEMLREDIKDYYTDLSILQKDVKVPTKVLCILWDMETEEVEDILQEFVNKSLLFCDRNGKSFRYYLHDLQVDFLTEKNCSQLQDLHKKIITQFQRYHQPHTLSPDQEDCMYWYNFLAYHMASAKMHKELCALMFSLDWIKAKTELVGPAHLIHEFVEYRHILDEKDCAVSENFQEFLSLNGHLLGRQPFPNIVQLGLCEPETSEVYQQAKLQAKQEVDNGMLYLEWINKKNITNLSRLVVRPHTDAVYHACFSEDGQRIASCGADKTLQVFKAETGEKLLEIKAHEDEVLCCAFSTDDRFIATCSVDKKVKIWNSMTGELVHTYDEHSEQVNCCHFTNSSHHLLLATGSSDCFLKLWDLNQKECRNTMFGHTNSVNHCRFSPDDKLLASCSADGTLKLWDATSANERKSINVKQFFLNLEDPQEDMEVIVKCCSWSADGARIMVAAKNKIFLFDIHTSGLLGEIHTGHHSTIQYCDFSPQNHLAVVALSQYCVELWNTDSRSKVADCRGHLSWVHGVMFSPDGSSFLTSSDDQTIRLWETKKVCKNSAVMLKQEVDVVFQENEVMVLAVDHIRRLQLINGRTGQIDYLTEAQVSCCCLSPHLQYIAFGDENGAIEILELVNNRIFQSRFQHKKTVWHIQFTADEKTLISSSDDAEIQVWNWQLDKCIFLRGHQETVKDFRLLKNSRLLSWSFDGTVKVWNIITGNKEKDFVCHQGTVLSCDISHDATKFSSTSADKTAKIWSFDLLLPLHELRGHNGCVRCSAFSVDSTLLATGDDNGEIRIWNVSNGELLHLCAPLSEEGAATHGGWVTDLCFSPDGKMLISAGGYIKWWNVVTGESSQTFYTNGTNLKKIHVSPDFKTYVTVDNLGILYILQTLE
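System – cell-free apoptosome with Apaf-1, procaspase-3 and caspase-9 · Buffer or medium – pH 7.5 Hepes buffer with CHAPS, BSA, DTT · Also added – cytochrome c with DEVD-Rh110 · Times – 30 min compound preincubation, 50 min activation, room temperature · Technique – Rh110 fluorescence intensity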
UPR XBP1 act: activators of adaptive arm of unfolded protein response (XBP1). CHO-XBP1 luciferase reporter, IRE1-XBP1 UPR activation, luminescence; percent of tunicamycin response, DMSO as zero. activation, % at 20 µM. actives 0.33% (n = 330,000). AID 463104;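 active = versus positive control, 20 µM dose yields 30% or more activation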
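Assay system: CHO-XBP1 luciferase reporter cells; Schedule: 6 h treatment, 37 °C; Detection: glow luminescence from Steady-Glo reagent; Benchmarks: high control tunicamycin 10 µg/mL final, low control DMSO vehicle only.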
Mdm2-MdmX inh: human Mdm2/MdmX binding inhibition; inhibition, % at 8 µM; actives 3% (n = 330,000); SaOS-2 split-luciferase Mdm2/MdmX complementation, luminescence; O15151+Q00987;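 active = inhibition of at least 50% at 8 µM in the primary screen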
UPR CHOP confirm: apoptotic UPR (CHOP) activation, confirmed | actives 64% (n = 1,000) | CHO-CHOP cells, CHOP-luciferase reporter luminescence; percent of tunicamycin response, DMSO as zero | shares compounds with CHOP UPR activ | activation, % at 10 µM; in the data active = activation above about 33%
UPR XBP1 confirm: confirmation of adaptive unfolded protein response (XBP1) activators; AID 485299; CHO-XBP1 IRE1-XBP1 luciferase reporter, luminescence; actives 63% (n = 1,000); shares compounds with UPR XBP1 act; activation, % at 20 µM;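 active = reporter signal at least 30% of the positive control's activation in two or more of four replicate wells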
Casp3 counter: counter-screen for UBC13 inhibitors: human caspase-3 inhibition; shares compounds with UBC13 polyUb; Recombinant caspase-3, Caspase-Glo 3/7 luminescence, 60 min; inhibition, % at 20 µM; actives 4% (n = 1,400); AID 488856;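 active = mean inhibition across replicates above about 26%, limit read from the data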
UBC13 confirm: confirmation of human UBC13 polyubiquitin inhibitors | shares compounds with UBC13 polyUb | UBC13 polyubiquitination, TR-FRET, biochemical | inhibition, % at 10 µM | actives 68% (n = 1,400) | AID 488859; in the data active = inhibition above about 45%
Mdm2-MdmX conf: confirmation of human Mdm2/MdmX interaction inhibitors; shares compounds with Mdm2-MdmX inh; Mdm2-MdmX binding, luminescent assay; inhibition, % at 8 µM; actives 55% (n = 10,000); AID 489028; in the data active = inhibition above about 40%
Full FLuc ctr: inhibits full-length luciferase, flagging false Mdm2/MdmX hits; shares compounds with Mdm2-MdmX inh; inhibition, % at 8 µM; SaOS-2 full-length luciferase counterscreen, luminescence; actives 77% (n = 6,200); AID 504607;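 active = mean inhibition at 8 µM reaching about 37%, which flags the compound as non-specific, limit read from the data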;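 note: p53-null SaOS-2 cells with luciferase driven by a doxycycline-inducible promoter; compound on cells about two nights before reading with doxycycline added after day one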
Apaf-1 inh conf2: Apaf-1 inhibition, single-dose confirmed. inhibition, % at 20 µM. actives 25% (n = 1,800). AID 504614. shares compounds with Apaf1 inhib. reconstituted apoptosome, caspase-3 DEVD-Rh110 fluorescence;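 active = mean inhibition of at least 40% at 20 µM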
Rh110 quench: interferes with Rh110 fluorescence, flagging false Apaf-1 inhibitors | shares compounds with Apaf1 inhib | Rh110 fluorescence interference, quenched caspase reaction | activation (fluorescence interference), % at 20 µM | 1,800 tested, under 10 active | AID 504615;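 active = signal rise of 40% or more at 20 µM, treated as a fluorescence artifact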
Apaf1 inh interf: shows fluorescence interference in the Apaf-1 inhibitor assay format; shares compounds with Apaf1 inhib; fluorescence interference counterscreen, Apaf-1 assay format; IC50, µM; 460 tested, under 10 active; AID 588538; call rule not given here
Hits are given with their value; . = inactive; / = not tested or not shown.

SMILES	CHOP UPR activ	UBC13 polyUb	Apaf1 inhib	UPR XBP1 act	Mdm2-MdmX inh	UPR CHOP confirm	Mdm2-MdmX conf	Full FLuc ctr	Apaf-1 inh conf2	Rh110 quench	others
CCOC(=O)c1c(-c2ccc(-c3ccccc3)cc2)csc1NC(=O)CNCCN(C)C	42.4	78.6	42.2	.	82.8	119.3	53.3	60.8	47.4	.	Casp3 counter=.;UBC13 confirm=84.7;Apaf1 inh interf=.
CCN(CC)S(=O)(=O)c1cc(NC(=O)Cn2ncc(Cl)c(Cl)c2=O)ccc1C	95	.	.	.	100	67	100	50	/	/
Cc1ccc(C(=O)c2c(C)oc3c2C(=O)C(=O)c2ccccc2-3)cc1	64.5	.	88.4	.	97.5	.	99.3	42.2	73.4	.	Apaf1 inh interf=.
COc1ccc(S(=O)(=O)N2CCCC(N(C)CCc3ccccc3)C2)cc1OC (stereo unspecified)	.	.	.	.	.	/	/	/	/	/
CCn1c(SCC(=O)N2c3ccccc3CCc3ccccc32)nc2c1c(=O)n(C)c(=O)n2C	.	.	.	.	.	/	/	/	/	/
O=C1/C(=C/c2ccc(N3CCOCC3)o2)SC(=Nc2ccccc2)N1CCc1c[nH]c2ccccc12	110.5	.	.	.	99.7	36.1	98.5	.	/	/
Cn1nc(C(F)(F)F)c(/C=N/OC(=O)c2ccccc2)c1Cl	.	.	.	.	.	/	/	/	/	/
CCc1ccc2c(c1)cc(CN(C(=S)Nc1ccccc1C)C1CC1)c1nnnn12	.	.	.	.	.	/	/	/	/	/
O=C(c1ccc(F)cc1)N1CCCC(C(=O)N2CCc3ccccc3C2)C1 (stereo unspecified)	.	.	.	.	.	/	/	/	/	/
Clc1ccc(-c2ccc(/C=N/Nc3nncc(-c4ccccc4)n3)o2)cc1	41.8	.	.	75.6	50.3	44.0	.	/	/	/	UPR XBP1 confirm=145.3
Cc1ccc2nc(-c3ccc(NC(=S)NC4CC(C)(C)NC(C)(C)C4)cc3)sc2c1	60.3	91.2	50.3	48.8	98.6	62.6	.	/	42.1	.	UPR XBP1 confirm=60.8;Casp3 counter=.;UBC13 confirm=96.1;Apaf1 inh interf=.
Cc1c(/C=N/Nc2nc3ccccc3[nH]2)c2ccccc2n1C	320.0	.	43.4	.	92.7	.	48.0	71.1	.	.
COc1ccc(-c2nc3c(c(SCC(=O)Nc4cccc(O)c4)n2)Cc2c(CO)cnc(C)c2O3)cc1	.	.	.	.	.	/	/	/	/	/
N#Cc1ccccc1OCCOCCNC1CCCC1	.	.	.	.	.	/	/	/	/	/
Cc1ccc(SC2=C(Sc3ccc(C)cc3)C(=O)c3ccccc3C2=O)cc1	215.0	.	64.3	.	.	.	/	/	.	.
CCOc1ccc(/C=C/[N+](=O)[O-])c2ccccc12	221.1	.	80.5	.	.	.	/	/	.	.
O=C(O)c1ccc(N2C(=O)/C(=C/c3ccc(-c4ccc([N+](=O)[O-])cc4)o3)C=C2c2ccccc2)cc1	44.2	.	51.7	57.0	.	.	/	/	.	.	UPR XBP1 confirm=79.8
